From ChEMBL document CHEMBL3217692, “Synthesis and cytotoxicity evaluation of novel pyrido[3,4-d]pyrimidine derivatives as potential anticancer agents” (2012)

How the values were obtained:
NCI-H460 = assay: Cytotoxicity against human NCI-H460 cells assessed as cell growth at 10 uM after 48 hrs by sulforhodamine B assay relative to control; assay type: functional; details: NCI-H460, 48 h, read-out: Activity
In short: (§1)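 Adherent cells were grown in RPMI 1640 with 5% FBS and 2 mM L-glutamine, seeded at 5000–40 000 cells/well by doubling time, and held 24 h at 37 °C, 5% CO2 before drug. Time-zero plates were TCA-fixed. Compound in DMSO, single dose 10 μM, 48 h. Cells were fixed with cold TCA (final 10%, 60 min, 4 °C) and stained with 0.4% SRB. Bound dye was dissolved in 10 mM Tris base and read at 515 nm. Percent growth was derived from time-zero, control and treated absorbances.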

T47D = assay: Cytotoxicity against human T47D cells assessed as cell growth at 10 uM after 48 hrs by sulforhodamine B assay relative to control; assay type: functional; details: read-out: Activity; in short: as §1

COc1nccc2c(-c3cccc(F)c3)nc(N)nc12
growth at 10 µM (NCI-H460): 112%
growth at 10 µM (T47D): 93.5%
